Measured values as given in ChEMBL document CHEMBL1126072, “Hydantoin bioisosteres. In vivo active spiro hydroxy acetic acid aldose reductase inhibitors” (J Med Chem, 1992).

Tests used:
Rattus norvegicus [1] = assay: Inhibition of sorbitol accumulation in sciatic nerves from streptozotocin-diabetic rats dosed at 3*25 mg/kg over 27h.; assay type: functional, Sciatic nerve
[2] = biological target: T1, Aldo-keto reductase family 1 member B1 (Homo sapiens, UniProt P15121); assay: Inhibitory activity against human placental aldose reductase
Rattus norvegicus [3] = assay: Effective dose was tested against the inhibition of sorbitol accumulation in sciatic nerves from streptozotocin-diabetic rats dosed at 3*25 mg/kg over 27h.; assay type: functional; conditions: Sciatic nerve
Rattus norvegicus [4] = assay: Nerve concentration at 3h after the last dose of 25 mg/kg for 5 days.; assay type: functional
Rattus norvegicus [5] = assay: Inhibition of sorbitol accumulation in sciatic nerves from streptozotocin-diabetic rats dosed at 3*10 mg/kg over 27h.; assay type: functional, Sciatic nerve
Method in brief: (§1)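 Male Sprague-Dawley rats (180–220 g, 42–54 days) made diabetic with streptozotocin 85 mg/kg at 0 h. Oral gavage at 4, 7 and 24 h, dose quoted per time point. Sciatic nerve sorbitol measured with sorbitol dehydrogenase/NAD in pH 9.4 glycine. Mean (±SEM) percent inhibition against untreated diabetic controls, Student's t test on absolute sorbitol.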

Rattus norvegicus [6] = assay: Plasma concentration at 3h after the last dose of 25 mg/kg for 5 days.; assay type: functional
Rattus norvegicus [7] = assay: In vivo inhibition of sorbitol accumulation in sciatic nerves from streptozotocin-diabetic rats dosed at 1*25 mg/kg over 5 days.; assay type: functional, Sciatic nerve
[8] = biological target: T1, Aldo-keto reductase family 1 member B1; assay: Compound was tested in vitro for its inhibitory activity against human placental aldose reductase
Rattus norvegicus [9] = assay: In vivo inhibition of sorbitol accumulation in sciatic nerves from streptozotocin-diabetic rats dosed at 3*25 mg/kg over 27h.; assay type: functional, Sciatic nerve
Rattus norvegicus [10] = assay: Inhibition of sorbitol accumulation in sciatic nerves from streptozotocin-diabetic rats dosed at 3*50 mg/kg over 27h.; assay type: functional, Sciatic nerve; method in brief: as §1
[11] = biological target: T1, Aldo-keto reductase family 1 member B1; assay: ARI(aldose reductase inhibitor) enantiospecificity against human placental aldose reductase.

IC50 [2] | Structure (SMILES) | Inhibition (Rattus norvegicus [1]) | ED50 (Rattus norvegicus [3]) | also measured
90 nM | C[C@@H]1C[C@@](O)(CC(=O)O)c2cc(F)c(Br)cc2O1 | – | 4.94 mg/kg | Tissue levels (Rattus norvegicus [4]): 1.31 µg/mL; Inhibition (Rattus norvegicus [5]): 73%; Tissue levels (Rattus norvegicus [6]): 8.8 µg/mL; Inhibition (Rattus norvegicus [7]): 44%; IC50 [8]: 120 nM; Inhibition (Rattus norvegicus [9]): 73%
90 nM | Cc1cc2c(cc1[N+](=O)[O-])[C@](O)(CC(=O)O)C[C@@H](C)O2 | 39% | 35 mg/kg | –
910 nM | C[C@H]1Oc2ccc(F)cc2[C@](O)(CC(=O)O)[C@H]1C | 29% | 47.6 mg/kg | –
1630 nM | C[C@@H]1C[C@@](O)(CC(=O)O)c2c(ccc(Cl)c2Cl)O1 | 50% | 25 mg/kg | –
70 nM | C[C@@H]1C[C@@](O)(CC(=O)O)c2ccc(C(=O)O)cc2O1 | 48% | 26.6 mg/kg | –
400 nM | CC1(C)C[C@@](O)(CC(=O)O)c2cc([N+](=O)[O-])ccc2O1 | 37% | 37.2 mg/kg | –
970 nM | CCC[C@@H]1C[C@@](O)(CC(=O)O)c2cc(F)ccc2O1 | 16% | 70.8 mg/kg | –
5700 nM | C[C@@H]1C[C@@](O)(CC(=O)O)c2cccc(Cl)c2O1 | – | – | –
110 nM | C[C@@H]1C[C@@](O)(CC(=O)O)c2cc([N+](=O)[O-])c(Cl)cc2O1 | 67% | 14.9 mg/kg | –
70 nM | C[C@@H]1C[C@@](O)(CC(=O)O)c2cc([N+](=O)[O-])c(F)cc2O1 | – | – | Inhibition (Rattus norvegicus [5]): 5%
281000 nM | COc1ccc2c(c1)[C@](O)(CC(=O)O)C[C@@H](C)O2 | – | – | –
13100 nM | C[C@@H]1C[C@@](O)(CC(=O)O)c2c(Cl)ccc(Cl)c2O1 | – | – | –
1630 nM | C[C@@H]1C[C@@](O)(CC(=O)O)C2=C(C=CCC2(C)[N+](=O)[O-])O1 (stereo not given in full) | -31% | – | –
5160 nM | C[C@@H]1C[C@@](O)(CC(=O)O)c2cc(Br)cc(Cl)c2O1 | – | – | –
570 nM | CC(C)[C@@H]1C[C@@](O)(CC(=O)O)c2cc(F)ccc2O1 | -7% | – | –
29400 nM | C[C@@H]1C[C@@](O)(CC(=O)O)c2c(Cl)cc(Cl)cc2O1 | – | – | –

Further lines, the compound ahead of its results:

Structure (SMILES) | IC50 [2] | Inhibition (Rattus norvegicus [1]) | ED50 (Rattus norvegicus [3]) | also measured
C[C@@H]1C[C@@](O)(CC(=O)O)c2ccc(Cl)cc2O1 | 3320 nM | 0% | – | –
C[C@@H]1C[C@@](O)(CC(=O)O)c2cc(S(C)(=O)=O)ccc2O1 | 8220 nM | – | – | –
O=C(O)C[C@@]1(O)c2cc(F)ccc2O[C@@H]2CCCC[C@@H]21 | 11000 nM | – | – | –
CC[C@@H]1C[C@@](O)(CC(=O)O)c2cc(F)ccc2O1 | 620 nM | 27% | 50.6 mg/kg | –
Cc1cc2c(cc1Cl)[C@](O)(CC(=O)O)C[C@@H](C)O2 | 240 nM | 72% | 12.7 mg/kg | –
O=C(O)C[C@]1(O)C[C@@H](c2ccccc2)Oc2ccc(F)cc21 | 2670 nM | – | – | Inhibition (Rattus norvegicus [10]): 3%
O=C(O)C[C@]1(O)C[C@@H](CCc2ccccc2)Oc2ccc(F)cc21 | 1140 nM | 5% | – | –
C[C@@H]1C[C@@](O)(CC(=O)O)c2cc([N+](=O)[O-])ccc2O1 | 80 nM | 74% | 12 mg/kg | –
C[C@@H]1C[C@@](O)(CC(=O)O)c2ccc(F)cc2O1 | 5420 nM | – | – | –
C[C@@H]1C[C@@](O)(CC(=O)O)c2c(ccc(F)c2Br)O1 | 4500 nM | – | – | –
C[C@@H]1C[C@@](O)(CC(=O)O)c2cc(Br)ccc2O1 | 1670 nM | 21% | 60.8 mg/kg | –
C[C@@H]1C[C@@](O)(CC(=O)O)c2c(ccc(Cl)c2[N+](=O)[O-])O1 | 95500 nM | – | – | –
CC(=O)c1ccc2c(c1)[C@](O)(CC(=O)O)C[C@@H](C)O2 | 650 nM | 5% | – | –
CC1(C)C[C@@](O)(CC(=O)O)c2cc(Cl)c(Cl)cc2O1 | 1860 nM | 6% | – | –
Cc1ccc2c(c1)[C@](O)(CC(=O)O)C[C@@H](C)O2 | 11300 nM | -16% | – | –
C[C@@H]1C[C@@](O)(CC(=O)O)c2cc(Cl)c(OCc3ccccc3)cc2O1 | 60 nM | – | 32 mg/kg | Inhibition (Rattus norvegicus [5]): 12%
C1CCC(NC2CCCCC2)CC1.O=C(O)C[C@]1(O)C[C@@H](C(=O)c2ccccc2)Oc2ccc(F)cc21 | 1390 nM | 1% | – | –
Cc1cc(Cl)cc2c1O[C@H](C)C[C@@]2(O)CC(=O)O | 1180 nM | 28% | 49 mg/kg | –

Structure (SMILES) | IC50 [2] | Inhibition (Rattus norvegicus [1]) | ED50 (Rattus norvegicus [3]) | also measured
CC(C)(C)[C@@H]1C[C@@](O)(CC(=O)O)c2cc(F)ccc2O1 | 360 nM | 29% | 47.6 mg/kg | –
C[C@@H]1C[C@@](O)(CC(=O)O)c2cc(Cl)c(Br)cc2O1 | 70 nM | – | 11.3 mg/kg | Tissue levels (Rattus norvegicus [4]): 3.11 µg/mL; Inhibition (Rattus norvegicus [5]): 46%; Tissue levels (Rattus norvegicus [6]): 12.7 µg/mL; Inhibition (Rattus norvegicus [7]): 33%; IC50 [8]: 50 nM; Inhibition (Rattus norvegicus [9]): 46%
C[C@@H]1C[C@@](O)(CC(=O)O)c2cc(Cl)c(Cl)cc2O1 | – | – | – | IC50 [11]: 5620 nM
C[C@@H]1C[C@@](O)(CC(=O)O)c2c(Cl)cccc2O1 | 43500 nM | – | – | –
C[C@@H]1C[C@@](O)(CC(=O)O)c2cc(C#N)c(F)cc2O1 | 130 nM | – | 29.2 mg/kg | Inhibition (Rattus norvegicus [5]): 15%
C[C@@H]1COc2ccc(F)cc2[C@]1(O)CC(=O)O | 11000 nM | – | – | –
C[C@@H]1C[C@@](O)(CC(=O)O)c2cc(Cl)ccc2O1 | 820 nM | 67% | 14.9 mg/kg | –
C[C@@H]1C[C@@](O)(CC(=O)O)c2ccccc2O1 | 14800 nM | – | – | Inhibition (Rattus norvegicus [10]): 9%
C[C@@H]1C[C@@](O)(CC(=O)O)c2cc(F)c(F)cc2O1 | 250 nM | – | 5.94 mg/kg | Tissue levels (Rattus norvegicus [4]): <0.1 µg/mL; Inhibition (Rattus norvegicus [5]): 67%; Tissue levels (Rattus norvegicus [6]): 2.19 µg/mL; Inhibition (Rattus norvegicus [7]): -20%; IC50 [8]: 350 nM; Inhibition (Rattus norvegicus [9]): 67%
C[C@@H]1[C@@H](C)Oc2ccc(F)cc2[C@]1(O)CC(=O)O | 29400 nM | – | – | –
C[C@@H]1C[C@@](O)(CC(=O)O)c2cc(Cl)c3ccccc3c2O1 | 400 nM | 45% | 29.1 mg/kg | –
C[C@@H]1C[C@@](O)(CC(=O)O)c2ccc(Cl)c(Cl)c2O1 | 780 nM | – | – | –
CC1(C)C[C@@](O)(CC(=O)O)c2c(ccc(Cl)c2Cl)O1 | 14800 nM | – | – | –
CCc1cc2c(cc1Cl)[C@](O)(CC(=O)O)C[C@@H](C)O2 | 100 nM | – | 13.6 mg/kg | Inhibition (Rattus norvegicus [5]): 40%
C[C@@H]1C[C@@](O)(CC(=O)O)c2cc(Cl)c(F)cc2O1 | 390 nM | – | 19 mg/kg | Tissue levels (Rattus norvegicus [4]): 2.35 µg/mL; Inhibition (Rattus norvegicus [5]): 29%; Tissue levels (Rattus norvegicus [6]): 13.4 µg/mL; Inhibition (Rattus norvegicus [7]): -30%; IC50 [8]: 410 nM; Inhibition (Rattus norvegicus [9]): 29%
C[C@@H]1C[C@@](O)(CC(=O)O)c2cc(Cl)cc(Cl)c2O1 | 1000 nM | 48% | 26.6 mg/kg | –
COc1cc2c(cc1Cl)[C@](O)(CC(=O)O)C[C@@H](C)O2 | 190 nM | 53% | 36.5 mg/kg | –
